Results taken from ChEMBL document CHEMBL5649170, “Sustained microglial depletion with CSF1R inhibitor impairs parenchymal plaque development in an Alzheimer's disease model” (Nat Commun, 2019).

Assays:
Activin receptor type-1B = Activin receptor type-1B (Homo sapiens, UniProt P36896); assay: Inhibition of ACVR1B (unknown origin)
[1] = molecular target: Cyclin-dependent kinase 5/CDK5 activator 1 (Homo sapiens, UniProt Q00535); assay: Inhibition of CDK5_p35 (unknown origin); assay type: protein-complex assay
[2] = molecular target: Dual specificity tyrosine-phosphorylation-regulated kinase 1B (Homo sapiens, UniProt Q9Y463); assay: Inhibition of DYRK1B (unknown origin)
Ephrin type-A receptor 8 = Ephrin type-A receptor 8 (Homo sapiens, UniProt P29322); assay: Inhibition of EPHA8 (unknown origin)
[3] = molecular target: Receptor tyrosine-protein kinase erbB-2 (Homo sapiens, UniProt P04626); assay: Inhibition of ERBB2 (unknown origin)
[4] = molecular target: Glycogen synthase kinase-3 alpha (Homo sapiens, UniProt P49840); assay: Inhibition of GSK3A (unknown origin)
[5] = molecular target: Leucine-rich repeat serine/threonine-protein kinase 2 (Homo sapiens, UniProt Q5S007); assay: Inhibition of LRRK2 (unknown origin)
[6] = molecular target: Protein kinase C alpha type (Homo sapiens, UniProt P17252); assay: Inhibition of PRKCA (unknown origin)
[7] = molecular target: Tyrosine-protein kinase SYK (Homo sapiens, UniProt P43405); assay: Inhibition of SYK (unknown origin)
[8] = Clearance in male rat at 1.13 mg/kg, iv administered as single dose; assay type: ADME, organism-based; settings: in vivo
Mus musculus [9] = assay: Antialzheimer activity in 5XFAD mouse assessed as time spent in closed arm at 1200 ppm administered as rodent chow for 10 to 24 weeks by Elevated plus maze test (reference value: 76.2 to 206.2 sec); assay type: functional; settings: route po, time 10-24 weeks
Mus musculus [10] = assay: Antialzheimer activity in 5XFAD mouse assessed as time to locate platform at 1200 ppm administered as rodent chow for 10 to 24 weeks by Morris water maze test (reference value: 6.5 to 60 sec); assay type: functional; settings: route po, time 10-24 weeks
Procedure, shortened: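 Morris water maze: a circular pool was filled with opaque water (white paint added), and mice were given four trials per acquisition day. Twenty-four hours after the last acquisition day, the platform was removed for a 60 s probe trial. Mice had been on 1200 ppm PLX5622 or control chow for 10 or 24 weeks from 1.5 months of age.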

Mus musculus [11] = assay: Antialzheimer activity in 5XFAD mouse assessed as amyloidbeta42 level in detergent soluble cortex fraction measured per microgram protein at 1200 ppm administered as rodent chow starting from 1.5 months and measured after 4 months by ELISA (reference value: 0 to 0.063 pg); assay type: functional; settings: route po, time 2.5 months, 1825 h
Procedure, shortened: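 PLX5622 at 1200 ppm in chow given to 5xFAD mice from 1.5 months to 4 or 7 months of age; cortex and thalamus homogenized in TPER (detergent-soluble), pellets re-homogenized in 70% formic acid and spun 100,000 g, 1 h, 4 °C (insoluble); protein by Bradford/Lowry; Aβ species measured by Meso Scale electrochemiluminescence immunoassay, normalized to protein; n = 7–8 per group at 7 months.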

Mus musculus [12] = assay: Effect on APP processing pathway in wildtype mouse assessed as C83 protein signal intensity in cortex at 1200 ppm administered as rodent starting from 1.5 months and measured after 7 months (reference value: 2.769 to 56.642 %); assay type: functional; settings: route po, time 5.5 months, 4015 h
Mus musculus [13] = assay: Antialzheimer activity in 5XFAD mouse assessed as alteration in plaque morphology by measuring average plaque circularity in thalamus at 1200 ppm administered as rodent chow starting from 1.5 months and measured after 7 months by Thio-S labeling based confocal microscopic analysis (reference value: 0.257 to 0.365); assay type: functional; settings: route po, time 5.5 months, 4015 h
[14] = Effect on C1qa gene expression in 5XFAD mouse cortex at 1200 ppm administered as rodent chow starting from 1.5 months and measured after 7 months by RNA-Seq analysis (reference value: 31.609 to 64.988 RPKM); assay type: functional; settings: route po, time 5.5 months, 4015 h
Procedure, shortened: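 WT and 5xFAD mice were treated with 1200 ppm PLX5622 chow or control chow from 1.5 to 7 months of age. Brains were microdissected into cortex, hippocampus and thalamus, and RNA was extracted from tissue powder. Whole-transcriptome RNA-Seq libraries were sequenced, with n = 4 per group per region (48 samples).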

[15] = Effect on Dync1i1 gene expression in wildtype mouse hippocampus assessed as percent change in Reads Per kilo base per Million mapped reads at 1200 ppm administered as rodent chow starting from 1.5 months and measured after 7 months by RNA-Seq analysis (reference value: 96.347 to 105.024 %); assay type: functional; settings: route po, time 5.5 months, 4015 h
[16] = Prevention of Pcdhac1 gene downregulation in 5XFAD mouse hippocampus assessed as percent change in Reads Per kilo base per Million mapped reads at 1200 ppm administered as rodent chow starting from 1.5 months and measured after 7 months by RNA-Seq analysis (reference value: 43.082 to 72.354 %); assay type: functional; settings: route po, time 5.5 months, 4015 h
[17] = molecular target: T1, Macrophage colony-stimulating factor 1 receptor (Mus musculus) (UniProt P09581); assay: In vivo inhibition of CSF1R in wildtype mouse assessed as microglial numbers by measuring number of Iba positive cells per FOV in somatosensory cortex at 75 ppm administered as rodent chow starting from 1.5 months and measured after 5 months by immunolabeling based confocal microscopic analysis (reference value: 218 to 349); assay type: functional; settings: route po, time 3.5 months
T1 sequence (whole entry): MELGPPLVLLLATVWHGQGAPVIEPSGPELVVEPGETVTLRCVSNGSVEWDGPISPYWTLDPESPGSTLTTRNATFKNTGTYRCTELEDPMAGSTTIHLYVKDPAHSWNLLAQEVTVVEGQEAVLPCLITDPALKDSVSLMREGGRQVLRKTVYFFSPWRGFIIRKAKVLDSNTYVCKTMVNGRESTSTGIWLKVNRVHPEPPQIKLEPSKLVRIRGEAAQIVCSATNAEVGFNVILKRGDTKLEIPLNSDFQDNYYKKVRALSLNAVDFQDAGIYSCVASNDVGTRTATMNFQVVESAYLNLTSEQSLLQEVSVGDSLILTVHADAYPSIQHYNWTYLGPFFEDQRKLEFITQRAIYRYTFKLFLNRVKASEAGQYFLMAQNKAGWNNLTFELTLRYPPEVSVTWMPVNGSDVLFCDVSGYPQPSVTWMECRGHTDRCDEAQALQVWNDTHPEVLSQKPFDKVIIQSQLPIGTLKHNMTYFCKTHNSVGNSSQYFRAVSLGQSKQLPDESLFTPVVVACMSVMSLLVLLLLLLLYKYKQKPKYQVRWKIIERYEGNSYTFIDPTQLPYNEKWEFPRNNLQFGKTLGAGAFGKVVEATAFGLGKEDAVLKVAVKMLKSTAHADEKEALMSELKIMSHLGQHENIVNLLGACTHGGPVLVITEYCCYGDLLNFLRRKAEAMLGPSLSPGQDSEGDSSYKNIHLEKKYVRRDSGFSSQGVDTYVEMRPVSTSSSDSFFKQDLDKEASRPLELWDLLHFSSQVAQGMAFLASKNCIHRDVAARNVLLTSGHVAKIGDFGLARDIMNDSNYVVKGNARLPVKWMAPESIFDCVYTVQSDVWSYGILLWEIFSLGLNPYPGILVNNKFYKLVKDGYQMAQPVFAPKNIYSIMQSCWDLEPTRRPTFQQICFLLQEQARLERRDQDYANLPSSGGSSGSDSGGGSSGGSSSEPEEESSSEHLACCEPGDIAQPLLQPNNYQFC

Chain of Leucine-rich repeat serine/threonine-protein kinase 2 (Q5S007 whole entry): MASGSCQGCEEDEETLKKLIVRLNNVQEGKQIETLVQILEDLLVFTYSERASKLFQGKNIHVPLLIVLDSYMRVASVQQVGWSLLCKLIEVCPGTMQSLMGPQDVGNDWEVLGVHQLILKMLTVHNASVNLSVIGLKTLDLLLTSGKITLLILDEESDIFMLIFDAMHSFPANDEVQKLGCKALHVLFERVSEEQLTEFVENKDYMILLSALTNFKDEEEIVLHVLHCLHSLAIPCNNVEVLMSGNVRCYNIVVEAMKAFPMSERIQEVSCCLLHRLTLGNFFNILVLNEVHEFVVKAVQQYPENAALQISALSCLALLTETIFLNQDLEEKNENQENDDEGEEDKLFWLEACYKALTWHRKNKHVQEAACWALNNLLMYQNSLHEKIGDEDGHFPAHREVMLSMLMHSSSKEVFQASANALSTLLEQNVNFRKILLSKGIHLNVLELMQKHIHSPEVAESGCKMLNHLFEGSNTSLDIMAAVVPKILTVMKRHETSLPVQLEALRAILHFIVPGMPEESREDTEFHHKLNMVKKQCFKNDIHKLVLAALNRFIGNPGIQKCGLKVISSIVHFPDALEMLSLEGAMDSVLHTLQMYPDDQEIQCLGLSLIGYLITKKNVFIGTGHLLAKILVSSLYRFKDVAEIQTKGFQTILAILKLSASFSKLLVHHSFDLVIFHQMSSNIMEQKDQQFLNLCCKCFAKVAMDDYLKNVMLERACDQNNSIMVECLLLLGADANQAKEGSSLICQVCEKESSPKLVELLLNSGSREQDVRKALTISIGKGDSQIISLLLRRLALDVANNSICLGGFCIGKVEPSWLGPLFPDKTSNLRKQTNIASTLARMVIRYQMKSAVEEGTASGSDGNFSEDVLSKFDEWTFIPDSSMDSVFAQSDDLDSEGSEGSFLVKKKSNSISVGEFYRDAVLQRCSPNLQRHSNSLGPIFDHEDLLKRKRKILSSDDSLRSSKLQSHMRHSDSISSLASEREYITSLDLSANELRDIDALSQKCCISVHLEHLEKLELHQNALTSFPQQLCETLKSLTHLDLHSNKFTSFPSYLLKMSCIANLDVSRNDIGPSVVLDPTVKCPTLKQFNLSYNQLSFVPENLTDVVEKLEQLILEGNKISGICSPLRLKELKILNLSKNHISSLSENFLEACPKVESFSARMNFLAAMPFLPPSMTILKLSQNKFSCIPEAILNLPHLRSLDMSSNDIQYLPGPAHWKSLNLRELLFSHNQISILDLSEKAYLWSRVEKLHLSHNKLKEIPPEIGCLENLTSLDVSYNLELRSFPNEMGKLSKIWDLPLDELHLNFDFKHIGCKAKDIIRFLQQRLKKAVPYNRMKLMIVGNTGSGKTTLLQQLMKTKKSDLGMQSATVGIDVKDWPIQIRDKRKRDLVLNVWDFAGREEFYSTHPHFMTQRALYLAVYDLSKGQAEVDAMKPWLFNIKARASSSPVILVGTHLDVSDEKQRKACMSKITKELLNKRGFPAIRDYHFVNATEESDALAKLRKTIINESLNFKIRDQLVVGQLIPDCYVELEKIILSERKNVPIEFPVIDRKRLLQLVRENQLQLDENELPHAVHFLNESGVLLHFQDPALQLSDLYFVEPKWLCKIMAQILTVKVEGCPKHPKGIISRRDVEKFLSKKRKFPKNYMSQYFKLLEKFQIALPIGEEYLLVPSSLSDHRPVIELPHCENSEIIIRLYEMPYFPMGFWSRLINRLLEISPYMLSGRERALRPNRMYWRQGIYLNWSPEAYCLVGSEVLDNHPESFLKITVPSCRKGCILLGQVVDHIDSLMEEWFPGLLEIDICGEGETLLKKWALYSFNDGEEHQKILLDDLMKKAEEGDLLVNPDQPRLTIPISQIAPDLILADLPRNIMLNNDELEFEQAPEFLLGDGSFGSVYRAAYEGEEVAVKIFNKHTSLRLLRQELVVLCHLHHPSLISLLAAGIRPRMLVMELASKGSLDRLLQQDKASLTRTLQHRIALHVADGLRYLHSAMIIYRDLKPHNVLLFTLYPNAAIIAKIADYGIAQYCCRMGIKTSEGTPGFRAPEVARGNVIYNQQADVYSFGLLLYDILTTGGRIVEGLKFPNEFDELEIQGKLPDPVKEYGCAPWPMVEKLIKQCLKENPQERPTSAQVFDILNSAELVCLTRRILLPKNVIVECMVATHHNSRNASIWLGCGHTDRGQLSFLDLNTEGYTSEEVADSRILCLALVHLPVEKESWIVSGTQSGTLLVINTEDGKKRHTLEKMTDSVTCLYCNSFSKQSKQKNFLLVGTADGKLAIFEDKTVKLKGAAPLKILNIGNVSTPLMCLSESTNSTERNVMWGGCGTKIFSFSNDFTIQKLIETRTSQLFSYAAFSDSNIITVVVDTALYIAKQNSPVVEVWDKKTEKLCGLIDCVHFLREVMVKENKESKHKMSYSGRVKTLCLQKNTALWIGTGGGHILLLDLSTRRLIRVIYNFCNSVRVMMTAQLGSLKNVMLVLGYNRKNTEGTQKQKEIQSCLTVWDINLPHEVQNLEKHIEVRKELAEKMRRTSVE
Chain of Cyclin-dependent kinase 5/CDK5 activator 1 (Q00535 whole entry): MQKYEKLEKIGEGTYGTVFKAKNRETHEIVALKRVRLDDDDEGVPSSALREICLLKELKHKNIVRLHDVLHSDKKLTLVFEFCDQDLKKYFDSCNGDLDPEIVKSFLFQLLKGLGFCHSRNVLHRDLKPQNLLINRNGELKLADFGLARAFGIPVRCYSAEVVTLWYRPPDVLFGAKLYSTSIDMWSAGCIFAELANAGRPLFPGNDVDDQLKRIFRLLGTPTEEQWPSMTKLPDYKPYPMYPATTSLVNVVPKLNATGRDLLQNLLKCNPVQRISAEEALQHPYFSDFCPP
Chain of Cyclin-dependent kinase 5/CDK5 activator 1 (Q15078 whole entry, further chain): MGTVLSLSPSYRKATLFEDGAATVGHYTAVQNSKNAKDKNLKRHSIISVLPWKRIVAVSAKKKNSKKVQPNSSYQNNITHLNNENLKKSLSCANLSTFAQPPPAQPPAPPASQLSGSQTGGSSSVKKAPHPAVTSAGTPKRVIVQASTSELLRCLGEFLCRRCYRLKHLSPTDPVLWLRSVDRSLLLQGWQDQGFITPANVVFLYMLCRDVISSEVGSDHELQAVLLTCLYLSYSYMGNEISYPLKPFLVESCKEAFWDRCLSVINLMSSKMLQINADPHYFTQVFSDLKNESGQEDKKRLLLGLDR
Chain of Receptor tyrosine-protein kinase erbB-2 (P04626 whole entry): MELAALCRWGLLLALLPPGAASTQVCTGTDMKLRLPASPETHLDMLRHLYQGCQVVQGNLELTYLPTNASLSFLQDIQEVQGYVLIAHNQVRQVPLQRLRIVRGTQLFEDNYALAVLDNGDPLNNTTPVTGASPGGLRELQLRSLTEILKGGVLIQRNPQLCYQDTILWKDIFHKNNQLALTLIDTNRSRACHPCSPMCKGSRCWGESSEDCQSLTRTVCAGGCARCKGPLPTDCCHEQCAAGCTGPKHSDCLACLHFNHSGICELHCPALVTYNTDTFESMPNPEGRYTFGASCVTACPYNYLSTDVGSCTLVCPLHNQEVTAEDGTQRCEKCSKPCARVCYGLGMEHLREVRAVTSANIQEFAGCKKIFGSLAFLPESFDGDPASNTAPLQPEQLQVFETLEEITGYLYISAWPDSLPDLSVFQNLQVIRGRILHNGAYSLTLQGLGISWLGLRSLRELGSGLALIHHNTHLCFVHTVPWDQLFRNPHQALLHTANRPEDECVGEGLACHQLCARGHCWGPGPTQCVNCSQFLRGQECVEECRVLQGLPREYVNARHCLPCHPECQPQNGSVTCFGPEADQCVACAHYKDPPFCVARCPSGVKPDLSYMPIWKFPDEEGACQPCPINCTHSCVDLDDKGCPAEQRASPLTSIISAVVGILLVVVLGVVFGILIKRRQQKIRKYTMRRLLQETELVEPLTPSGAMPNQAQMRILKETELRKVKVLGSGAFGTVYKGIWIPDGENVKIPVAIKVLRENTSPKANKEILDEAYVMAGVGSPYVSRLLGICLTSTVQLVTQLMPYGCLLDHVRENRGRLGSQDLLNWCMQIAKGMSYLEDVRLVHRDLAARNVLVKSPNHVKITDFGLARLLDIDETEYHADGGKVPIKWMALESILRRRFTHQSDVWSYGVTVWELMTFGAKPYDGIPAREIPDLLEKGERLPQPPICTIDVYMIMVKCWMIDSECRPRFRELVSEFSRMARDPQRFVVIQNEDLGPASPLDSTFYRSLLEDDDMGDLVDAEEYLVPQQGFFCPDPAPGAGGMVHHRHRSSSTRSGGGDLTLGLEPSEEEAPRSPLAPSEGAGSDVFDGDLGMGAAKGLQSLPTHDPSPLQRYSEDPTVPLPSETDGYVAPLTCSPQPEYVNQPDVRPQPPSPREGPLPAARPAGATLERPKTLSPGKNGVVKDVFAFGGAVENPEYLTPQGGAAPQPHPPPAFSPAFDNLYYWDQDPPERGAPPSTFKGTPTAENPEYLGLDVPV
Chain of Glycogen synthase kinase-3 alpha (P49840 whole entry): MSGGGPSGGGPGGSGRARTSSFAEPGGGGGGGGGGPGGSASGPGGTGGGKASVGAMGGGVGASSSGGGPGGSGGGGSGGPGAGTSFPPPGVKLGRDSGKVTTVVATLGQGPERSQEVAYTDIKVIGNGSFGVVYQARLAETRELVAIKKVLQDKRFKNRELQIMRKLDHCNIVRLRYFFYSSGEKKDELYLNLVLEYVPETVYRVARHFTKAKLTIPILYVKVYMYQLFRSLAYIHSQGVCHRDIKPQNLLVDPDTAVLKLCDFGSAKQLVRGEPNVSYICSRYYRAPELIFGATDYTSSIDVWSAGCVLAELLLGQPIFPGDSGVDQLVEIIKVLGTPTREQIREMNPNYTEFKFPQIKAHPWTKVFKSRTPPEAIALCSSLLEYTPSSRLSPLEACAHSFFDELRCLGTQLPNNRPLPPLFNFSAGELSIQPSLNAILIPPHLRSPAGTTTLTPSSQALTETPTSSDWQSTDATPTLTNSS

Structure (SMILES): COc1ncc(F)cc1CNc1ccc(Cc2c[nH]c3ncc(C)cc23)c(F)n1 [PLX-5622]
- IC50 (Activin receptor type-1B): > 1000 nM
- IC50 [1]: > 1000 nM
- IC50 [2]: > 1000 nM
- IC50 (Ephrin type-A receptor 8): > 1000 nM
- IC50 [3]: > 1000 nM
- IC50 [4]: > 1000 nM
- IC50 [5]: > 1000 nM
- IC50 [6]: > 1000 nM
- IC50 [7]: > 1000 nM
- clearance [8]: 7.7 mL/min/kg
- Time (Mus musculus [9]): 30.9 s
- Time (Mus musculus [10]): 9.2 s
- Activity (Mus musculus [11]): 0.006 pg
- Activity (Mus musculus [12]): 9.38%
- Activity (Mus musculus [13]): 0.175
- Activity [14]: 2.8 RPKM
- Activity [15]: 81.186%
- Activity [16]: 76.485%

Structure (SMILES): FC(F)(F)c1ccc(CNc2ccc(Cc3c[nH]c4ncc(Cl)cc34)cn2)cn1 [PEXIDARTINIB]
- Activity [17]: 205
